Assay results: ChEMBL document CHEMBL5058577, “EUbOPEN Chemogenomics Library 2 (Multiplex)” (2022)

Tested on: HEK-293T
Test: Multiplex assay against HEK293T
Format: toxicity, cell-based
Details: human
Outline: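 Four dyes were applied at seeding to live cells: Hoechst33342, BioTracker Green Microtubule Cytoskeleton Dye, MitoTracker Red and Annexin V Alexa Fluor 680. Imaging after compound addition used a CQ1 microscope at 37°C and 5% CO2. CellPathfinder machine-learning gating then sorted cells into Hoechst high-intensity objects or normal cells, normal cells into healthy, pyknosed or fragmented nuclei, and pyknosed cells into mitotic or apoptotic, with tubulin, mitochondrial-mass and membrane-permeability phenotypes given as per cents of healthy-nucleus cells.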

[1] = 12 h, 1 µM, compound concentration 1 uM, replicate 1
[2] = 12 h, 1 µM, compound concentration 1 uM, replicate 2
[3] = 12 h, 10 µM, compound concentration 10 uM, replicate 1
[4] = 12 h, 10 µM, compound concentration 10 uM, replicate 2
[5] = 24 h, 1 µM, compound concentration 1 uM, replicate 1
[6] = 24 h, 1 µM, compound concentration 1 uM, replicate 2
[7] = 24 h, 10 µM, compound concentration 10 uM, replicate 1
[8] = 24 h, 10 µM, compound concentration 10 uM, replicate 2
[9] = 48 h, 1 µM, compound concentration 1 uM, replicate 1
[10] = 48 h, 1 µM, compound concentration 1 uM, replicate 2
[11] = 48 h, 10 µM, compound concentration 10 uM, replicate 1
[12] = 48 h, 10 µM, compound concentration 10 uM, replicate 2

C[C@H](NC(=O)CNC(=O)c1cccc(Cl)c1)c1ccccc1
Population Apoptotic (%) [1]: 33% | Population Fragmented Nuclei (%) [1]: 5% | Population Healthy Nuclei (%) [1]: 79% | Population Hoechst High Intensity Objects (%) [1]: 8% | Population Membrane Permeable-Phenotype (%) [1]: 0% | Population Mitochondria Different-Phenotype (%) [1]: 39% | Population Mitotic Cells (%) [1]: 66% | Population Normal (%) [1]: 91% | Population Pyknosed Nuclei (%) [1]: 15% | Population Tubulin-Different-Phenotype (%) [1]: 29% | Total Cell Count [1]: 449 | Population Apoptotic (%) [2]: 48% | Population Fragmented Nuclei (%) [2]: 6% | Population Healthy Nuclei (%) [2]: 84% | Population Hoechst High Intensity Objects (%) [2]: 4% | Population Mitochondria Different-Phenotype (%) [2]: 52% | Population Mitotic Cells (%) [2]: 51% | Population Normal (%) [2]: 95% | Population Pyknosed Nuclei (%) [2]: 9% | Population Tubulin-Different-Phenotype (%) [2]: 17% | Total Cell Count [2]: 384 | Population Apoptotic (%) [3]: 41% | Population Fragmented Nuclei (%) [3]: 6% | Population Healthy Nuclei (%) [3]: 76% | Population Hoechst High Intensity Objects (%) [3]: 7% | Population Membrane Permeable-Phenotype (%) [3]: 0% | Population Mitochondria Different-Phenotype (%) [3]: 54% | Population Mitotic Cells (%) [3]: 58% | Population Normal (%) [3]: 92% | Population Pyknosed Nuclei (%) [3]: 17% | Population Tubulin-Different-Phenotype (%) [3]: 39% | Total Cell Count [3]: 362 | Population Apoptotic (%) [4]: 58% | Population Fragmented Nuclei (%) [4]: 7% | Population Healthy Nuclei (%) [4]: 77% | Population Hoechst High Intensity Objects (%) [4]: 13% | Population Mitochondria Different-Phenotype (%) [4]: 61% | Population Mitotic Cells (%) [4]: 41% | Population Normal (%) [4]: 86% | Population Pyknosed Nuclei (%) [4]: 15% | Population Tubulin-Different-Phenotype (%) [4]: 33% | Total Cell Count [4]: 272 | Population Apoptotic (%) [5]: 23% | Population Fragmented Nuclei (%) [5]: 9% | Population Healthy Nuclei (%) [5]: 80% | Population Hoechst High Intensity Objects (%) [5]: 4% | Population Membrane Permeable-Phenotype (%) [5]: 1% | Population Mitochondria Different-Phenotype (%) [5]: 25% | Population Mitotic Cells (%) [5]: 76% | Population Normal (%) [5]: 95% | Population Pyknosed Nuclei (%) [5]: 10% | Population Tubulin-Different-Phenotype (%) [5]: 15% | Total Cell Count [5]: 646 | Population Apoptotic (%) [6]: 45% | Population Fragmented Nuclei (%) [6]: 7% | Population Healthy Nuclei (%) [6]: 84% | Population Hoechst High Intensity Objects (%) [6]: 2% | Population Membrane Permeable-Phenotype (%) [6]: 0% | Population Mitochondria Different-Phenotype (%) [6]: 32% | Population Mitotic Cells (%) [6]: 54% | Population Normal (%) [6]: 97% | Population Pyknosed Nuclei (%) [6]: 7% | Population Tubulin-Different-Phenotype (%) [6]: 9% | Total Cell Count [6]: 476 | Population Apoptotic (%) [7]: 43% | Population Fragmented Nuclei (%) [7]: 9% | Population Healthy Nuclei (%) [7]: 77% | Population Hoechst High Intensity Objects (%) [7]: 4% | Population Membrane Permeable-Phenotype (%) [7]: 0% | Population Mitochondria Different-Phenotype (%) [7]: 39% | Population Mitotic Cells (%) [7]: 56% | Population Normal (%) [7]: 95% | Population Pyknosed Nuclei (%) [7]: 12% | Population Tubulin-Different-Phenotype (%) [7]: 25% | Total Cell Count [7]: 505 | Population Apoptotic (%) [8]: 58% | Population Fragmented Nuclei (%) [8]: 10% | Population Healthy Nuclei (%) [8]: 78% | Population Hoechst High Intensity Objects (%) [8]: 9% | Population Mitochondria Different-Phenotype (%) [8]: 49% | Population Mitotic Cells (%) [8]: 41% | Population Normal (%) [8]: 90% | Population Pyknosed Nuclei (%) [8]: 11% | Population Tubulin-Different-Phenotype (%) [8]: 19% | Total Cell Count [8]: 303 | Population Apoptotic (%) [9]: 19% | Population Fragmented Nuclei (%) [9]: 13% | Population Healthy Nuclei (%) [9]: 80% | Population Hoechst High Intensity Objects (%) [9]: 3% | Population Membrane Permeable-Phenotype (%) [9]: 0% | Population Mitochondria Different-Phenotype (%) [9]: 15% | Population Mitotic Cells (%) [9]: 80% | Population Normal (%) [9]: 96% | Population Pyknosed Nuclei (%) [9]: 5% | Population Tubulin-Different-Phenotype (%) [9]: 12% | Total Cell Count [9]: 984 | Population Apoptotic (%) [10]: 30% | Population Healthy Nuclei (%) [10]: 81% | Population Hoechst High Intensity Objects (%) [10]: 2% | Population Membrane Permeable-Phenotype (%) [10]: 2% | Population Mitochondria Different-Phenotype (%) [10]: 16% | Population Mitotic Cells (%) [10]: 70% | Population Normal (%) [10]: 97% | Population Tubulin-Different-Phenotype (%) [10]: 6% | Total Cell Count [10]: 606 | Population Apoptotic (%) [11]: 44% | Population Fragmented Nuclei (%) [11]: 15% | Population Healthy Nuclei (%) [11]: 77% | Population Hoechst High Intensity Objects (%) [11]: 1% | Population Membrane Permeable-Phenotype (%) [11]: 0% | Population Mitochondria Different-Phenotype (%) [11]: 26% | Population Mitotic Cells (%) [11]: 55% | Population Normal (%) [11]: 98% | Population Pyknosed Nuclei (%) [11]: 7% | Population Tubulin-Different-Phenotype (%) [11]: 18% | Total Cell Count [11]: 735 | Population Apoptotic (%) [12]: 35% | Population Fragmented Nuclei (%) [12]: 19% | Population Healthy Nuclei (%) [12]: 72% | Population Hoechst High Intensity Objects (%) [12]: 2% | Population Mitochondria Different-Phenotype (%) [12]: 28% | Population Mitotic Cells (%) [12]: 64% | Population Normal (%) [12]: 97% | Population Tubulin-Different-Phenotype (%) [12]: 16% | Total Cell Count [12]: 462
